Experimental data reported in ChEMBL document CHEMBL1806414, “Synthesis and anticonvulsant activity of 7-phenyl-6,7-dihydro-[1,2,4]triazolo[1,5-a]pyrimidin-5(4H)-ones and their derivatives” (Eur J Med Chem, 2011).
Active and inactive are the calls of the source. No cut-off for these calls is given here.

Columns and labels:
Mus musculus [1] = assay: Anticonvulsant activity in Kunming mouse assessed as protection against maximal electric shock-induced seizures at 300 mg/kg, ip measured after 4 hrs; assay type: functional, organism-based; design: dose 300 mg/kg
Outline: (§1)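 KunMing mice (18–22 g), compounds dissolved in DMSO, given i.p. at 30, 100 and 300 mg/kg, three mice per dose. Current applied through corneal electrodes for 0.2 s at 0.5 h and 4 h after dosing. Protection is abolition of tonic hind-leg extension, scored as protected/tested.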

Mus musculus [2] = assay: Anticonvulsant activity in Kunming mouse assessed as protection against maximal electric shock-induced seizures at 100 mg/kg, ip measured after 4 hrs; assay type: functional, organism-based; design: dose 100 mg/kg; outline: as §1
Mus musculus [3] = assay: Anticonvulsant activity in Kunming mouse assessed as protection against maximal electric shock-induced seizures at 30 mg/kg, ip measured after 0.5 hrs; assay type: functional, organism-based; design: dose 30 mg/kg; outline: as §1
Mus musculus [4] = assay: Anticonvulsant activity in Kunming mouse assessed as protection against maximal electric shock-induced seizures at 30 mg/kg, ip measured after 4 hrs; assay type: functional, organism-based; design: dose 30 mg/kg; outline: as §1
Mus musculus [5] = assay: Anticonvulsant activity in Kunming mouse assessed as protection against maximal electric shock-induced seizures at 100 mg/kg, ip measured after 0.5 hrs; assay type: functional, organism-based; design: dose 100 mg/kg; outline: as §1
Mus musculus [6] = assay: Anticonvulsant activity in Kunming mouse assessed as protection against maximal electric shock-induced seizures at 300 mg/kg, ip measured after 0.5 hrs; assay type: functional, organism-based; design: dose 300 mg/kg; outline: as §1
Mus musculus [7] = assay: Neurotoxicity in Kunming mouse at 100 mg/kg, ip after 4 hrs; assay type: toxicity, organism-based; design: dose 100 mg/kg, route intraperitoneal; conditions: in vivo
Outline: (§2)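 Rotarod neurotoxicity in KunMing mice (18–22 g) trained on a 3.2 cm diameter rod at 10 rpm. Compounds in DMSO were given i.p. at 30, 100 and 300 mg/kg, three mice per dose, and tested at 0.5 h and 4 h after dosing.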

Mus musculus [8] = species: Mus musculus; assay: Protective index, ratio of TD50 for neurotoxicity in Kunming mouse to ED50 for inhibition of MES-induced seizures in Kunming mouse; assay type: functional
Mus musculus [9] = assay: Neurotoxicity in Kunming mouse at 100 mg/kg, ip after 0.5 hrs; assay type: toxicity, organism-based; design: dose 100 mg/kg, route intraperitoneal; conditions: in vivo; outline: as §2
Mus musculus [10] = assay: Anticonvulsant activity against maximal electric shock-induced seizures in ip dosed Kunming mouse assessed as median effective dose; assay type: functional
Outline: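 Phase-II MES test in KunMing mice (18–22 g), DMSO vehicle, corneal electrode stimulus 0.2 s. Groups of 10 mice got a range of i.p. doses until at least three points fell within 10–90% seizure protection, giving the median effective dose. Endpoint is abolition of tonic hind-leg extension.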

Mus musculus [11] = assay: Neurotoxicity in Kunming mouse at 300 mg/kg, ip after 4 hrs; assay type: toxicity, organism-based; design: dose 300 mg/kg, route intraperitoneal; conditions: in vivo; outline: as §2
[12] = Neurotoxicity in ip dosed Kunming mouse by rotarod test; assay type: toxicity, organism-based; conditions: in vivo
Outline: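 Phase-II rotarod test in KunMing mice trained on a 3.2 cm rod at 10 rpm, DMSO vehicle. Groups of 10 mice got graded i.p. doses until at least three points fell within 10–90% minimal neurotoxicity, giving the median toxic dose.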

Mus musculus [13] = assay: Neurotoxicity in Kunming mouse at 300 mg/kg, ip after 0.5 hrs; assay type: toxicity, organism-based; design: dose 300 mg/kg, route intraperitoneal; conditions: in vivo; outline: as §2

Compound | Activity (Mus musculus [1]) | Activity (Mus musculus [2]) | Activity (Mus musculus [3]) | Activity (Mus musculus [4]) | Activity (Mus musculus [5]) | Activity (Mus musculus [6]) | Activity (Mus musculus [7]) | Ratio TD50/ED50 (Mus musculus [8]) | Activity (Mus musculus [9]) | ED50 (Mus musculus [10]) [mg/kg] | Activity (Mus musculus [11]) | TD50 [12] [mg/kg] | Activity (Mus musculus [13])
O=C1CC(c2ccccc2)n2ncnc2N1Cc1ccccc1 (stereo not given) | inactive | inactive | inactive | inactive |  |  |  |  |  |  |  |  | 
COc1ccc(C2CC(=O)Nc3ncnn32)cc1 (stereo not given) | inactive | inactive | inactive | inactive | inactive |  |  |  |  |  |  |  | 
O=C1CC(c2ccccc2Cl)n2c(nc3ccccc32)N1 (stereo not given) | inactive | inactive | inactive | inactive | inactive | inactive |  |  |  |  |  |  | 
O=C1CC(c2ccccc2Br)n2ccnc2N1 (stereo not given) | inactive | inactive | inactive | inactive |  | Active |  |  |  |  |  |  | 
O=C1CC(c2ccccc2)n2ncnc2N1 (stereo not given) | inactive | inactive | inactive | inactive | Active | Active | Non-toxic | 10.5 | Non-toxic | 51.9 | Non-toxic | 548 | 
O=C1CC(c2ccc(Cl)cc2)n2ncnc2N1 (stereo not given) | inactive | inactive | inactive | inactive |  | Active |  |  |  |  |  |  | 
O=C1CC(c2ccccc2Cl)n2ncnc2N1 (stereo not given) | inactive | inactive | Active | inactive | Active | Active | Non-toxic | 18.2 | Non-toxic | 25.5 | Non-toxic | 465 | 
O=C1CC(c2ccccc2F)n2ncnc2N1 (stereo not given) | inactive | inactive |  | inactive | Active | Active | Non-toxic | 14.4 | Non-toxic | 31.7 | Non-toxic | 456 | 
O=C1CC(c2ccccc2Br)n2c(nc3ccccc32)N1 (stereo not given) | inactive | inactive | inactive | inactive | inactive | inactive |  |  |  |  |  |  | 
O=C1CC(c2ccc(Cl)cc2Cl)n2ncnc2N1 (stereo not given) | inactive | inactive | inactive | inactive | inactive | inactive |  |  |  |  |  |  | 
O=C1CC(c2cccc(F)c2)n2ncnc2N1 (stereo not given) | inactive | inactive | inactive | inactive | inactive |  |  |  |  |  |  |  | 
O=C1CC(c2ccccc2Cl)n2ccnc2N1 (stereo not given) | inactive | inactive | inactive | inactive |  | Active |  |  |  |  |  |  | 
O=C1CC(c2ccccc2F)n2ccnc2N1 (stereo not given) | inactive | inactive | inactive | inactive | Active | Active | Non-toxic | 4.4 | Non-toxic | 88 | Non-toxic | 387 | 
CN1C(=O)CC(c2ccccc2)n2ncnc21 (stereo not given) | inactive | inactive | inactive | inactive |  | Active |  |  |  |  |  |  | 
O=C1CC(c2ccccc2)n2nccc2N1 (stereo not given) | inactive | inactive |  | inactive | Active | Active | Non-toxic | 2.5 |  | 47.3 | Non-toxic | 118 | Toxic
